Test results as given in ChEMBL document CHEMBL1141879, “Alkylamino derivatives of 4-aminomethylpyridine as inhibitors of copper-containing amine oxidases” (J Med Chem, 2005).

Assays:
Primary amine oxidase [1] = molecular target: T1, Primary amine oxidase (Pisum sativum, UniProt Q43077); assay: Inhibition of putrescine binding to Pea seedling amine oxidase; set-up: species or system Lathyrus oleraceus
T1 sequence (Q43077 whole entry): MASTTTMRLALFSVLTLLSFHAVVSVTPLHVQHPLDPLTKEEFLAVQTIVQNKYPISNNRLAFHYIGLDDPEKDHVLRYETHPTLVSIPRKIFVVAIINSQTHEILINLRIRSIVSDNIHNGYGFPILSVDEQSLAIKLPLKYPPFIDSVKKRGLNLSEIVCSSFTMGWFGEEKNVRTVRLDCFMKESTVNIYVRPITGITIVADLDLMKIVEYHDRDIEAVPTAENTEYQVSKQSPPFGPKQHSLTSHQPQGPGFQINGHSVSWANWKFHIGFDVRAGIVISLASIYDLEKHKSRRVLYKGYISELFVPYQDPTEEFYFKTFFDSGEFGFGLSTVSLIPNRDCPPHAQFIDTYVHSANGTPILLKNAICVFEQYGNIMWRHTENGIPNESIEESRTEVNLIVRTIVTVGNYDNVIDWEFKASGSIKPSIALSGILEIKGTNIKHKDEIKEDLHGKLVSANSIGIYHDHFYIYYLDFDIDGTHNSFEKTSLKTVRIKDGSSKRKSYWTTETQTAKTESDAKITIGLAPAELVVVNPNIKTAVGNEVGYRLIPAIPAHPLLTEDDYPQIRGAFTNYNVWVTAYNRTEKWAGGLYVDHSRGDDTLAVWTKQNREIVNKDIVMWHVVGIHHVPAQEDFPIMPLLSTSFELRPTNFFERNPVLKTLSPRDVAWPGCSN
Procedure, shortened: (§1)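 Enzyme sources: BAO from commercial porcine serum; DAO porcine kidney enzyme; PSAO from homogenate of 8-day-old pea seedlings in 0.1 M phosphate pH 7.4, cleared by two centrifugations. Substrate at saturating 1 mM (benzylamine for BAO, putrescine for DAO/PSAO). Activity read as H2O2 production by 4-aminoantipyrine method. IC50 from five inhibitor concentrations, each in duplicate, averaged.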

[2] = molecular target: T2, Amine oxidase [flavin-containing] A (Rattus norvegicus, UniProt P21396); assay: Inhibitory concentration for rat liver Monoamine oxidase A using 5-hydroxytryptamine
T2 sequence (P21396 whole entry): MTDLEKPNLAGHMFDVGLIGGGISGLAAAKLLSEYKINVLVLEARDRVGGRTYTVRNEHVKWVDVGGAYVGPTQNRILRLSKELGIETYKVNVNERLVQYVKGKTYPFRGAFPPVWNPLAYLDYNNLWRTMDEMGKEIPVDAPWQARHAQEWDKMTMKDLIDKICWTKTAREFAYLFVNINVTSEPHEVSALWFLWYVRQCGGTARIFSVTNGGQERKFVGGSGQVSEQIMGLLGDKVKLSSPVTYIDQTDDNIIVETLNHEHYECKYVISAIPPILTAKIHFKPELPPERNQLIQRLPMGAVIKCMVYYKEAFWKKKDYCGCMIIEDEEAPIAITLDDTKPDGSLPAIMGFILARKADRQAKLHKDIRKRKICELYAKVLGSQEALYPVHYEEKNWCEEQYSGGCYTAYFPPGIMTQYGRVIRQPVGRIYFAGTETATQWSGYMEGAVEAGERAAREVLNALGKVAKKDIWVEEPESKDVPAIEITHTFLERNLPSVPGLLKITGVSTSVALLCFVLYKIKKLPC

[3] = molecular target: T3, Peroxisomal primary amine oxidase (Pichia angusta, UniProt P12807); assay: (§2) Inhibition of beta-phenylethylamine binding to Hansenula polymorpha amine oxidase; set-up: species or system Ogataea angusta
T3 sequence (P12807 whole entry): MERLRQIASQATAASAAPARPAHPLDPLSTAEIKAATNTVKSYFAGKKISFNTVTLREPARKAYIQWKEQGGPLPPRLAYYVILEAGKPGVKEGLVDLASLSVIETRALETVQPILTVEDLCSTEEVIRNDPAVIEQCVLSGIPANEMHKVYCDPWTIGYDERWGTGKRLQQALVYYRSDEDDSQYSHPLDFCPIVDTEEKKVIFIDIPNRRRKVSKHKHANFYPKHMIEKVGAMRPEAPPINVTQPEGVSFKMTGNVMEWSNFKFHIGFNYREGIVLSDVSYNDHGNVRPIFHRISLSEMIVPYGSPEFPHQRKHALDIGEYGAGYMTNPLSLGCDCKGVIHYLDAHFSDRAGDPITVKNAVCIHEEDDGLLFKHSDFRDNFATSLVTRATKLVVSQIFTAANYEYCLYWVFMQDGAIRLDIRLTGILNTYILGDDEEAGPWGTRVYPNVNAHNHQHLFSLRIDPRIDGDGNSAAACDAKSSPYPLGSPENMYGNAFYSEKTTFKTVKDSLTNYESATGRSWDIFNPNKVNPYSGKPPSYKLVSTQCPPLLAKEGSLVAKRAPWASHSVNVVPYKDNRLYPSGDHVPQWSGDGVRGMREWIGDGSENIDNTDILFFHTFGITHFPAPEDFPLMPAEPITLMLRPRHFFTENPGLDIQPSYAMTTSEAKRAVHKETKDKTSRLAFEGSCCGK

[4] = molecular target: T4, Amine oxidase [flavin-containing] B (Rattus norvegicus, UniProt P19643); assay: Inhibitory concentration for rat liver Monoamine oxidase B using beta-phenylethylamine
T4 sequence (P19643 whole entry): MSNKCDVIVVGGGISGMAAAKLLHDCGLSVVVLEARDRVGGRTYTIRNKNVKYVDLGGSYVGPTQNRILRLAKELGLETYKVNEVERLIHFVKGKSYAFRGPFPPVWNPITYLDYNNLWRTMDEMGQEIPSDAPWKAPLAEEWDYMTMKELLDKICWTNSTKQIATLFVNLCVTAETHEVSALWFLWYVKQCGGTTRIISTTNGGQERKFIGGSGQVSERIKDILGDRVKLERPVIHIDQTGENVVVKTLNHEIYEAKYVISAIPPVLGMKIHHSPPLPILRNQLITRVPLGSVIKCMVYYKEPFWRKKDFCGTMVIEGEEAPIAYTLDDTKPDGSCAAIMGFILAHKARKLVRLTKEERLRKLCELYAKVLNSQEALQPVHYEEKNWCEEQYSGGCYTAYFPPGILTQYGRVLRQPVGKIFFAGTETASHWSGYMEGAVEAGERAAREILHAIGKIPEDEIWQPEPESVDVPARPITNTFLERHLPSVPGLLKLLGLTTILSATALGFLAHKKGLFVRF

Primary amine oxidase [5] = molecular target: T1, Primary amine oxidase; assay: Inhibition of putrescine binding to pea seedling amine oxidase; set-up: species or system Lathyrus oleraceus; procedure, shortened: as §1
[6] = molecular target: T3, Peroxisomal primary amine oxidase; assay: Inhibition of phenylethylamine binding to Hansenula polymorpha amine oxidase
Procedure, shortened: (§3)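 Enzyme: HPAO from Hansenula polymorpha NCYC-495 grown 24 h with glucose, 1 µM CuSO4 and methylamine, then homogenized in 0.1 M phosphate pH 7.4 and centrifuged. Substrate beta-phenylethylamine at saturating 1 mM. IC50 means from five inhibitor concentrations tested in duplicate.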

[7] = Intraperitoneal lethal dose was measured in Mus musculus; assay type: ADME; details: ip
Procedure, shortened: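 Acute toxicity was tested in Swiss white Mus musculus. Five scaled doses were given intraperitoneally, 10 animals per dose.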

[8] = molecular target: T3, Peroxisomal primary amine oxidase; assay: as §2; procedure, shortened: as §3

SMILES	IC50 (Primary amine oxidase [1]) [µM]	IC50 [2] [µM]	IC50 [3] [µM]	IC50 [4] [µM]	further results
CNc1cncc(N(C)C)c1CN	17	44	100	250	–
CNc1cnccc1CN	–	420	–	> 170	IC50 (Primary amine oxidase [5]): 0.71 µM; IC50 [6]: 53 µM
Cl.Cl.NCc1c(OCCCCO)cncc1OCCCCO	–	–	–	–	LD50 [7]: > 500 mg/kg
Cl.Cl.NCc1c(OCCO)cncc1OCCO.O.O.O	–	> 1600	–	> 1000	LD [7]: > 600 mg/kg
CNc1ccccc1CN	> 100	–	750	> 100	–
CCOc1cncc(OCc2ccccc2)c1CN	–	630	–	1000	–
NCc1ccncc1N	–	> 2000	–	> 2000	–
NCc1ccncc1NC1CC1	–	> 100	> 1000	90	–
CC(C)Nc1cnccc1CN	–	2200	> 1000	2000	–
CCOc1cncc(OCC)c1CN.Cl.Cl	330	> 1600	> 1000	> 1000	LD50 [7]: 342 mg/kg
NCc1ccncc1NC1CCCC1	–	> 100	700	> 100	–
CCCNc1cncc(N(C)CCC)c1CN	–	10	–	20	–
CCNc1cncc(N(C)CC)c1CN	55	63	350	300	–
CCNc1cnccc1CN	9.3	300	87	> 170	–
NCc1ccncc1NC1CCCCCC1	1000	150	> 300	> 100	–
CNc1cncc(NC)c1CN	–	170	–	> 170	–
CCSc1cncc(SCC)c1CN	–	–	–	> 1000	–
CC(C)(C)Sc1cncc(SC(C)(C)C)c1CN	–	–	–	> 1000	–
NCc1ccncc1NCC1CCCCC1	–	95	540	70	–
NCc1ccncc1NC1CCCCC1	–	> 100	> 1000	> 100	–
CCNc1ccccc1CN	> 100	–	–	> 100	IC50 [8]: 1500 µM
NCc1ccncc1N(C1CCCC1)C1CCCC1	–	> 100	> 1000	> 100	–
